Measurements taken from paper PMC5928661 (Molecular Medicine Reports, 2018).

Legend:
MRP4 (HepG2.4D14 cells) = target: T1, MRP4 (HepG2.4D14 cells) (Homo sapiens, UniProt O15439); format: in vitro ADME; conditions: HepG2.4D14, drug 4 days, 5 µM MK571 48 h, LCMS
T1 sequence (O15439 1-1325): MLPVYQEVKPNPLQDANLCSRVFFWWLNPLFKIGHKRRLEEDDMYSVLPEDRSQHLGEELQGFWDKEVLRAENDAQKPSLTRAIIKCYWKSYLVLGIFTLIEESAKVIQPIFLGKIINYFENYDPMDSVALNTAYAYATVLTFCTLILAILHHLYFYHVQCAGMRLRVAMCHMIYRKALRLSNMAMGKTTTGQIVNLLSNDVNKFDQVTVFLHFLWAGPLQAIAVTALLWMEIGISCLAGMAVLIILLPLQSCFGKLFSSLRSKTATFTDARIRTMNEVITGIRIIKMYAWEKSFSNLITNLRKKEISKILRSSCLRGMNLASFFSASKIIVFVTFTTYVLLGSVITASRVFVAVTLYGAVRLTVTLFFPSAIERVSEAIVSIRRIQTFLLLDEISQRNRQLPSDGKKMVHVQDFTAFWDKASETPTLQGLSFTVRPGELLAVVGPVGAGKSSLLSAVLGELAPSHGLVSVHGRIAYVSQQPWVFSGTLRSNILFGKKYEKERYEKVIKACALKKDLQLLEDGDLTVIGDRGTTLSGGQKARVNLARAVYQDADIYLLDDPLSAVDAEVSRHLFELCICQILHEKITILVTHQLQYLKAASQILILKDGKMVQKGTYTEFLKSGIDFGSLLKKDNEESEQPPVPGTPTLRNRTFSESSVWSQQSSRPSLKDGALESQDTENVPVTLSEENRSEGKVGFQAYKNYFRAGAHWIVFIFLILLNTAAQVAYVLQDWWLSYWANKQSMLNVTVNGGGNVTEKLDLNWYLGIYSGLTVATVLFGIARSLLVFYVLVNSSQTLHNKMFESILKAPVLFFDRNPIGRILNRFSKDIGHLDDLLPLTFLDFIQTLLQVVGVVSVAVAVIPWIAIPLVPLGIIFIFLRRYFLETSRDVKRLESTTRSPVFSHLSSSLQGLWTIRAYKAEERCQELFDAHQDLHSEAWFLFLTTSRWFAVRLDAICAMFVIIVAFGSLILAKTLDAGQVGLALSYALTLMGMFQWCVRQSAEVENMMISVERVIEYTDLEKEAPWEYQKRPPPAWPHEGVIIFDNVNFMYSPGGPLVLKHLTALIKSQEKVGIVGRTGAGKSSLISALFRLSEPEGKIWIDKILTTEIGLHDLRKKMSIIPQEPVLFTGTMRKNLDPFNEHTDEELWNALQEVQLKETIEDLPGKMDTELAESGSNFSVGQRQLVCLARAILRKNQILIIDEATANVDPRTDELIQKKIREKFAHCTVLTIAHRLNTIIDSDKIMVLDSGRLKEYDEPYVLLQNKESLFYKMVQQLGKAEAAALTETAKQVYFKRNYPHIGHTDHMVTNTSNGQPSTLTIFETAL

[1] = test system: ETV-resistant HBV (HepG2.A64 cells); assay: Cell-based antiviral assay, supernatant HBV DNA by qPCR; design: species or system hepatitis B virus; conditions: for EC50: Hepatitis B virus, HepG2.A64, 96 h, read-out: EC50 against HBV
MRP4 (HepG2.A64 cells) = target: T2, MRP4 (HepG2.A64 cells) (Homo sapiens, UniProt O15439); format: in vitro ADME; conditions: HepG2.A64, drug 4 days, 5 µM MK571 4 h, LCMS
T2 sequence (O15439 1-1325): T1 sequence (O15439 1-1325)

[2] = test system: wild-type HBV (HepG2.4D14 cells); assay: Cell-based antiviral assay, supernatant HBV DNA by qPCR; conditions: Hepatitis B virus, 96 h, read-out: EC50 against HBV
HepG2.A64 cells = assay: Cell proliferation; format: cell-based, human; conditions: HepG2.A64, CCK-8, 96 h
How it was run: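 HepG2-derived cells carrying ETV-resistant HBV, kept in DMEM with 10% FBS, penicillin-streptomycin and 300 µg/ml geneticin at 37°C, 5% CO2. Seeded at 3×10^3 cells/well; after 24 h, drug dilution series in conditioned medium were added and renewed every other day for 4 days. CCK-8 was added, then 1~4 h incubation and absorbance at 450 nm. Five replicates, three independent experiments; IC50 calculated.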

Compound	Extracellular concentration in presence of MK571 vs control (absence of MK571) (MRP4 (HepG2.4D14 cells))	EC50 [1] [µM]	Extracellular concentration in presence of MK571 vs control (absence of MK571) (MRP4 (HepG2.A64 cells))	EC50 [2] [µM]	Doses at which apparent cytotoxicity was observed (HepG2.A64 cells)	Intracellular accumulation in presence of MK571 vs control (absence of MK571) (MRP4 (HepG2.4D14 cells))	Fold resistance (mutant EC50 to wild-type EC50) ([1]; HepG2.A64 vs HepG2.4D14) [fold]	Intracellular accumulation in presence of MK571 vs control (absence of MK571) (MRP4 (HepG2.A64 cells))
C=C1[C@H](CO)[C@@H](O)C[C@@H]1n1cnc2c(=O)[nH]c(N)nc21 [ETV, entecavir]	slightly reduced	6.28 ± 0.07	slightly reduced	0.13 ± 0.02	above 10 µM	–	–	–
Nc1ccn([C@@H]2CS[C@H](CO)O2)c(=O)n1 [LAM, lamivudine]	slightly reduced	5.94 ± 0.2	slightly reduced	4.14 ± 0.03	above 10 µM	–	–	–
CN(C)C(=O)CCSC(SCCC(=O)O)c1cccc(/C=C/c2ccc3ccc(Cl)cc3n2)c1 (stereo not shown) [MK571, 3-([(3-(2-[7-chloro-2-quinolinyl]ethyl)phenyl]-[(3-dimethylamino-3-oxoporphyl)-thio)-methyl]-thio) propanoic acid]	–	–	–	–	above 10 µM	–	–	–
C[C@H](Cn1cnc2c(N)ncnc21)OCP(=O)(O)O [TFV, tenofovir]	slightly reduced	11.43 ± 0.09	slightly reduced	3.24 ± 0.01	above 10 µM	markedly increased	3.5	markedly increased
